High-throughput results: PubChem, several laboratories
The list is not random: actives were taken first. Their share in the collection is about 1.5%.
Rpn11 inh: blocks the human proteasome subunit Rpn11 | O00487 | AID 588493 | human 26S proteasome, Ub4-pepOG fluorescence polarization; 20S core pre-blocked with epoxomicin | calls only at 20 µM | 360,000 tested, 0.59% active;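 active = inhibition at 20 µM, scaled to each plate's controls, above about 33%, limit read from the data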
HNF4A DNA FP: change in binding of human HNF4 alpha to DNA. 360,000 tested, 0.3% active. P41235. activity change, % at 10 µM. HNF4a-FITC DNA binding, fluorescence polarization, 1 h; in the data active = activity change above about 30%, passing the limit was not always enough
Target sequence (P41235 whole entry, looked up): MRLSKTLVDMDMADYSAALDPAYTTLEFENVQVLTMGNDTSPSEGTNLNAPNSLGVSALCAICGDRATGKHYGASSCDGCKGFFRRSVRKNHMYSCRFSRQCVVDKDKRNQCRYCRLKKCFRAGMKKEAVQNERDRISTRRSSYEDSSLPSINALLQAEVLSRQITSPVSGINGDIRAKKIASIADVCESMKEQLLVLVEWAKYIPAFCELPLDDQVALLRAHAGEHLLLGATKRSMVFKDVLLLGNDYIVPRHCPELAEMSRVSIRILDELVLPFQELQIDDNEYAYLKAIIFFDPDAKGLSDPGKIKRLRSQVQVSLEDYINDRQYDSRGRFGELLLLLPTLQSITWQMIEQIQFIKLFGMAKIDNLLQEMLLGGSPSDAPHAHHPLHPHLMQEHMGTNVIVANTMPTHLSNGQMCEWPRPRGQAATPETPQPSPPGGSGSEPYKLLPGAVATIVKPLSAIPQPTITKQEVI
TPT1 inhibitor: inhibitors of Candida albicans tRNA 2'-phosphotransferase TPT1; inhibition, % at 5 µM; AID 1962; recombinant caTPT1, FP RNA substrate dephosphorylation; 300,000 tested, 0.81% active;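 active = inhibition above the mean of all tested compounds plus 3 SD, set per screening campaign, cut at about 24% in these data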;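 also: plate controls were DMSO alone for no effect and ferristatin control at 100 nM for full effect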
CSN inh: CSN deneddylation inhibition; Q92905; Purified CSN, SCF-Nedd8-OG deneddylation, fluorescence polarization; inhibition, % at 12.5 µM; 360,000 tested, 0.38% active; AID 651999;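 active = pattern-corrected inhibition above about 35%, with an unprinted fluorescence ratio check between 0.5 and 1.5, limit read from the data, passing the limit was not always enough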;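 also: 0% = enzyme with substrate and 100% = substrate without enzyme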
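Assay system: purified human Csn5 enzyme expressed in HEK293T cells; Input: 0.24 nM Csn5 enzyme, final concentration; Reagent: 10 nM SCFSkp2-Nedd8OG; Compound dosing: 12.5 µM single point; Times: reaction 90 min, room temperature; Technique: fluorescence polarization readout.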
caTPT1 confirm: confirmation of Candida albicans TPT1 inhibitors. 2,400 tested, 74% active. AID 2149. inhibition, % at 5 µM. shares compounds with TPT1 inhibitor. recombinant caTPT1, fluorescence polarization, RNase T1 coupled;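 active = inhibition above the primary screen limit, the mean inhibition of all tested compounds plus 3 SD, cut at about 25% in these data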
RNase T1 inh: counter-screen for TPT1 inhibitors: inhibitors of Aspergillus oryzae RNase T1; 2,400 tested, 83% active; RNase T1 cleavage, fluorescence polarization, 1536-well; AID 2153; inhibition, % at 5 µM; shares compounds with TPT1 inhibitor;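 active = inhibition above the solvent-only control well mean plus 3 SD, limit set per screening run, cut at about 23% in these data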;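 also: plate controls were DMSO wells with enzyme for no effect and wells without RNase T1 for full effect; inhibitors block cleavage so intact labeled substrate keeps polarization high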
Target sequence (P00651 whole entry, looked up): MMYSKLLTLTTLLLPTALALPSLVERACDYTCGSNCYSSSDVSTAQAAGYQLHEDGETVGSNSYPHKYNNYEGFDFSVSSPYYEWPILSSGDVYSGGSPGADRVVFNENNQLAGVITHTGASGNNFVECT
Numbers without * were called inactive.

How did CC(Sc1nnc(Cc2ccccc2)o1)C(=O)NC1(C#N)CCCCC1 (centres undefined) do in these assays?
Rpn11 inh: inactive; HNF4A DNA FP: -2.5; CSN inh: -3.0

How did Cc1oc2ccc(O)cc2c1C(=O)c1ccc(Br)cc1 do in these assays?
Rpn11 inh: inactive; HNF4A DNA FP: 1.2; TPT1 inhibitor: 2.4; CSN inh: 0.1

What do the screens show for `Clc1ccc(-c2nc3cc(CN4CCCCC4)ccc3o2)cc1`?
Rpn11 inh: inactive; HNF4A DNA FP: 1.0; CSN inh: 3.0

How did N#CC1=C(N)Oc2cc(O)c(Cl)cc2C1c1ccccc1F (centres undefined) do in these assays?
Rpn11 inh: inactive; HNF4A DNA FP: -4.0; TPT1 inhibitor: 71.9*; CSN inh: 12.2; caTPT1 confirm: 15.4; RNase T1 inh: 25.7*

How did Nc1nc2ccccc2n1C(=O)c1ccccc1 do in these assays?
Rpn11 inh: inactive; HNF4A DNA FP: -1.9; TPT1 inhibitor: -4.8; CSN inh: 3.7

Results for CC(=O)N[C@@H]1C=C[C@@H](CC(=O)NCc2ccc(Cl)cc2)O[C@@H]1CO ?
HNF4A DNA FP: -0.7; CSN inh: -2.6

Results for CCOC(=O)C1(C#N)C(=O)CSC1=Nc1ccccc1Cl (centres undefined) ?
Rpn11 inh: inactive; HNF4A DNA FP: 2.6; CSN inh: 15.2

How did N#CCc1ccc(Oc2ncc(C(F)(F)F)cc2Cl)cc1 do in these assays?
Rpn11 inh: inactive; HNF4A DNA FP: 0.9; TPT1 inhibitor: 0.3; CSN inh: -8.0

How did CN(C)c1ccc(N/C=C/C(=O)c2ccc(F)cc2)cc1 do in these assays?
Rpn11 inh: active; HNF4A DNA FP: 43.5*; TPT1 inhibitor: 36.0*; CSN inh: 12.9; caTPT1 confirm: 49.1*; RNase T1 inh: 58.7*

How did CC(C)c1ccc(/C=C2\Oc3c(ccc(O)c3CN3CCN(C)CC3)C2=O)cc1 do in these assays?
Rpn11 inh: inactive; HNF4A DNA FP: 4.8; TPT1 inhibitor: 36.8*; CSN inh: 7.3; caTPT1 confirm: 40.0*; RNase T1 inh: 51.0*

Results for CC(=O)c1cccc(NC(=O)CNC(=O)Cc2cccc3ccccc23)c1 ?
Rpn11 inh: inactive; HNF4A DNA FP: 0.1; CSN inh: -1.8

What do the screens show for `CC(=O)Nc1sc(/C(C#N)=C\c2cccc(Cl)c2)nc1-c1ccc(C)cc1`?
HNF4A DNA FP: 31.7; TPT1 inhibitor: 35.6*; CSN inh: 39.3; caTPT1 confirm: 36.2*; RNase T1 inh: 47.9*

What do the screens show for `O=C(NNS(=O)(=O)c1ccccc1)c1ccc(S(=O)(=O)N2CCCCC2)cc1`?
Rpn11 inh: inactive; HNF4A DNA FP: -0.5; TPT1 inhibitor: 40.2*; CSN inh: -4.7; caTPT1 confirm: 1.4; RNase T1 inh: 1.9

Results for O=C(C[C@H]1C/C=C\C[C@@H](Cc2ccc(F)cc2)C(=O)OC[C@@H](Cc2c[nH]c3ccccc23)NC1=O)NCCO ?
Rpn11 inh: inactive; HNF4A DNA FP: -6.5; CSN inh: 1.3

What do the screens show for `COc1cc(N2CCCC2)c(OC)cc1/C=C1/NC(=S)NC1=O`?
HNF4A DNA FP: 152.3; TPT1 inhibitor: 130.8*; CSN inh: 113.8; caTPT1 confirm: 138.4*; RNase T1 inh: 128.8*

How did Cc1nc2c(OCc3ccc(Cl)cc3)cccn2c1N(C)C(=O)CCC1CCCC1 do in these assays?
Rpn11 inh: inactive; HNF4A DNA FP: -0.8; CSN inh: 1.3

Results for Cc1ccc(-c2ccc(/C=N/n3cnnc3)o2)cc1Cl ?
Rpn11 inh: inactive; HNF4A DNA FP: 5.4; TPT1 inhibitor: 62.1*; CSN inh: 1.9; caTPT1 confirm: 2.4; RNase T1 inh: 5.4

Results for CCCN1C(=O)S/C(=C\c2ccc(N3CCOCC3)o2)C1=O ?
HNF4A DNA FP: 127.4; TPT1 inhibitor: active; CSN inh: -14.8; caTPT1 confirm: 187.5*; RNase T1 inh: 168.5*

What do the screens show for `O=C(NCC(=O)N1CCN(c2ccccc2O)CC1)c1cccs1`?
Rpn11 inh: inactive; HNF4A DNA FP: 1.5; TPT1 inhibitor: -1.6; CSN inh: -0.9

Results for O=C1/C(=C/c2ccccc2)SC(=S)N1C1CCS(=O)(=O)C1 (centres undefined) ?
Rpn11 inh: inactive; HNF4A DNA FP: -1.4; TPT1 inhibitor: -3.4; CSN inh: 2.7

Results for Cn1c(=O)c(C(=O)COC(=O)c2cc(-c3ccco3)nc3ccccc23)c(N)n(Cc2ccccc2)c1=O ?
TPT1 inhibitor: 22.6

What do the screens show for `COc1cccc(C(O)c2ncc(-c3cccc4ccccc34)[nH]2)c1` (centres undefined)?
Rpn11 inh: inactive; HNF4A DNA FP: -0.6; CSN inh: 0.9

What do the screens show for `O=C(O)CC/C(=N\Nc1ccc([N+](=O)[O-])cc1)c1ccccc1`?
Rpn11 inh: inactive; HNF4A DNA FP: 11.5; TPT1 inhibitor: 33.9*; CSN inh: 4.3; caTPT1 confirm: 45.7*; RNase T1 inh: 58.6*

What do the screens show for `COc1ccc(OC)c(/C=C2\SC(=S)N(C(C(=O)O)c3ccccc3)C2=O)c1` (centres undefined)?
HNF4A DNA FP: 10.2; TPT1 inhibitor: 65.5*; CSN inh: 22.8; caTPT1 confirm: 61.1*; RNase T1 inh: 71.7*

How did OC1CCCN(CC(O)COC(c2ccccc2)c2ccccc2)C1 (centres undefined) do in these assays?
Rpn11 inh: inactive; HNF4A DNA FP: -0.9; TPT1 inhibitor: 29.4*; CSN inh: 3.2; caTPT1 confirm: 1.5; RNase T1 inh: 2.3

Results for COc1ccccc1NC(=O)Cn1ccn(-c2cccc3ccccc23)c(=O)c1=O ?
Rpn11 inh: inactive; HNF4A DNA FP: 1.0; TPT1 inhibitor: -0.7; CSN inh: 2.7

What do the screens show for `Oc1c(C=Nc2cccnc2)sc2ccccc12`?
Rpn11 inh: inactive; HNF4A DNA FP: 13.7; TPT1 inhibitor: 15.5; CSN inh: 8.7

Results for COCCN(Cc1nc(C(c2ccccc2)c2ccccc2)no1)C(C)C ?
Rpn11 inh: inactive; HNF4A DNA FP: -4.0; TPT1 inhibitor: 0.7; CSN inh: -4.2

Results for O=C(O)c1ccccc1N/N=C/c1c(Sc2nnnn2-c2ccccc2)nc2ccccn2c1=O ?
HNF4A DNA FP: 95.8*; TPT1 inhibitor: 67.7*; CSN inh: 97.0*; caTPT1 confirm: 18.6; RNase T1 inh: 31.0*

How did CC(c1nc2ccccc2n1Cc1ccccc1)n1c(-c2cnccn2)nc2ccccc21 (centres undefined) do in these assays?
HNF4A DNA FP: 1.2; CSN inh: 2.5
